Three compounds from ChEMBL document CHEMBL2029265, “2-(Pyrrolidin-1-yl)ethyl-3,4-dihydroisoquinolin-1(2H)-one derivatives as potent and selective histamine-3 receptor antagonists” (J Med Chem, 2012) can be followed below.

In assay [1] the target is 5-hydroxytryptamine receptor 2B (Homo sapiens, UniProt P41595). As to the kind of experiment: Binding affinity to 5-HT2B receptor.
Assay [2] concerns the target Voltage-gated inwardly rectifying potassium channel KCNH2 (Homo sapiens, UniProt Q12809). Put plainly: Inhibition of human ERG by IonWorks assay. In general terms: The patch-clamp technique gives a direct electrical read-out from membranes.
Assay [3] addresses T1, Histamine H3 receptor (Homo sapiens, UniProt Q9Y5N1). As to the kind of experiment: Displacement of [3H]-(R)-alpha-methylhistamine from human H3 receptor expressed in HEK293T cells after 120 mins by scintillation counting. It counts as cell-based, HEK-293T. (In general: Displacement assays read how much labelled ligand stays bound in the presence of the test substance.)
For assay [4], the target named is 5-hydroxytryptamine receptor 6 (Homo sapiens, UniProt P50406). Put plainly: Binding affinity to 5-HT6 receptor.
5-hydroxytryptamine receptor 6, sequence (P50406 whole entry): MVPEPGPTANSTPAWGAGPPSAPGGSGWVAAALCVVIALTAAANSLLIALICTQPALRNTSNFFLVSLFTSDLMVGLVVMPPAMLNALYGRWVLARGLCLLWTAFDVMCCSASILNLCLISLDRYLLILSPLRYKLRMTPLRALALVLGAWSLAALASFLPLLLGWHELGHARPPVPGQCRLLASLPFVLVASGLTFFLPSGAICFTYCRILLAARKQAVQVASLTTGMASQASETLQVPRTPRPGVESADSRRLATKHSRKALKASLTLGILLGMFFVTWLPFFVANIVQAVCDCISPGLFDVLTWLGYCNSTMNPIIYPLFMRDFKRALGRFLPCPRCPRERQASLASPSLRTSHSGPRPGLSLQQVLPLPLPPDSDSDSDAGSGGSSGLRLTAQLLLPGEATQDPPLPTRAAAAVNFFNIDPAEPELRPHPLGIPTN
The target in assay [5] is T2, 5-hydroxytryptamine receptor 1A (Homo sapiens, UniProt P08908).
T2 sequence (P08908 whole entry): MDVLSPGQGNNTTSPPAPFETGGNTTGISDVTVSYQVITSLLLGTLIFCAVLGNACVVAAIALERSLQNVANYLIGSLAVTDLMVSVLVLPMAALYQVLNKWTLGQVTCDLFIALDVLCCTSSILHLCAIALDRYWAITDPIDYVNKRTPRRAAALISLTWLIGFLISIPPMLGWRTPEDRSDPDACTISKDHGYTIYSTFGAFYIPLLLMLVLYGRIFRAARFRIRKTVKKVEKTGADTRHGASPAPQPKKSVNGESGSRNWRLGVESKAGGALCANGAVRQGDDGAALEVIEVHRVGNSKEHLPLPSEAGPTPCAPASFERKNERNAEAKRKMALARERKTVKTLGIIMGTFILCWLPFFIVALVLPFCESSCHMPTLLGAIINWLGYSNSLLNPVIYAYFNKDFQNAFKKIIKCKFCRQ
As to the kind of experiment: Binding affinity to 5-HT1A receptor.

In assay [6] the target is Sodium-dependent dopamine transporter (Homo sapiens, UniProt Q01959). Put plainly: Binding affinity to DAT.
Sodium-dependent dopamine transporter, sequence (Q01959 whole entry): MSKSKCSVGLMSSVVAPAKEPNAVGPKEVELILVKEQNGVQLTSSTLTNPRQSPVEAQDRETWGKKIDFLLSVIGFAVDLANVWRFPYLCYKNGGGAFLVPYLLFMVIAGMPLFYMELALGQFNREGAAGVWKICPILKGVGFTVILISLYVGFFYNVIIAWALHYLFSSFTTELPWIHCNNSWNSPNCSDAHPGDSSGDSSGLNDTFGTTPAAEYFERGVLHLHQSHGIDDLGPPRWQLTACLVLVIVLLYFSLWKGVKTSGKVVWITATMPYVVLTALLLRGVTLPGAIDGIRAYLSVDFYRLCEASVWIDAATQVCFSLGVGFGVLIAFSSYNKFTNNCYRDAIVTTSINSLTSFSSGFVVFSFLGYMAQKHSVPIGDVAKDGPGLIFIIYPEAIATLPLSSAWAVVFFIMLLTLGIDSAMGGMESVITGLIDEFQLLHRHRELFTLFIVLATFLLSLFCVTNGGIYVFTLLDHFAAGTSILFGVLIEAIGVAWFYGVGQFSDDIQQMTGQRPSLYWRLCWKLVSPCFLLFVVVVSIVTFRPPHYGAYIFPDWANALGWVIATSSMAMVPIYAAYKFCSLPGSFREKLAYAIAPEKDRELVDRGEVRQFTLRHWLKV
The target of assay [7] is T3, Alpha-2A adrenergic receptor (Homo sapiens, UniProt P08913).
T3 sequence (P08913 whole entry): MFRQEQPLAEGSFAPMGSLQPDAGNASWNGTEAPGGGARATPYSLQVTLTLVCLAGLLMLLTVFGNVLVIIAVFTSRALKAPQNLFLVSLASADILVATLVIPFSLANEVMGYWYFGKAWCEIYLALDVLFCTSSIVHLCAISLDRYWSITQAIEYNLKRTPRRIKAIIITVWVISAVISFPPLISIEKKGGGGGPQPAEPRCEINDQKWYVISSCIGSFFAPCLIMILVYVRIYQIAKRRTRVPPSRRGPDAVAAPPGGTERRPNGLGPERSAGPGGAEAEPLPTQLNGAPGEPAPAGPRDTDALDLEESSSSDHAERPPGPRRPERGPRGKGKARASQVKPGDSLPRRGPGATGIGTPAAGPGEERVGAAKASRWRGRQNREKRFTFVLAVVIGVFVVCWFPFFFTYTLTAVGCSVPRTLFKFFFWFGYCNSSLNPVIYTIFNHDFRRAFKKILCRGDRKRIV
As to the kind of experiment: Binding affinity to alpha-2A receptor.

Assay [8] addresses Sodium-dependent serotonin transporter (Homo sapiens, UniProt P31645). Put plainly: Binding affinity to 5-HT transporter.
A further assay addresses D(2) dopamine receptor (Homo sapiens, UniProt P14416). Put plainly: Binding affinity to D2 receptor.
In the next assay the target is Histamine H1 receptor (Homo sapiens, UniProt P35367). Put plainly: Binding affinity to H1 receptor.
Another assay addresses Histamine H2 receptor (Homo sapiens, UniProt P25021). As to the kind of experiment: Binding affinity to H2 receptor.
For another assay, the system named is Rattus norvegicus. Put plainly: Inhibition of (R)-alpha-methylhistamine-induced water consumption in rat dispogenia model at 3 to 10 mg/kg, ip administered 30 mins prior (R)-alpha-methylhistamine challenge measured over 1 hr. It is filed as functional, organism-based. An outline of the steps:
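Rat dipsogenia model: test article was given ip at 3 or 10 mg/kg 30 min before the H3 agonist (R)-α-methylhistamine. Water consumed during the 1 h after agonist dosing was recorded and compared with vehicle and agonist-alone groups (p < 0.05).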

The target in assay [9] is T1, Histamine H3 receptor. As to the kind of experiment: Inverse agonist activity at human H3 receptor expressed in HEK293T cells assessed as inhibition of {35S]GTPgamma binding relative to basal level. It is filed as cell-based. The conditions noted are these: HEK-293T, concentration not given here. The method, boiled down:
(§1)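 Basal [35S]GTPγS binding was measured in membranes from HEK cells expressing human H3 receptor, across a range of concentrations. EC50 and maximal inhibition relative to basal binding were derived.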

For assay [10], the target named is T1, Histamine H3 receptor. As to the kind of experiment: Inverse agonist activity at human H3 receptor expressed in HEK293T cells assessed as inhibition of {35S]GTPgamma binding. It counts as cell-based. The conditions noted are these: HEK-293T. An outline of the steps:
as §1

Activity calls are given as the source filed them. The rule behind the calls is not given here.

T1 sequence (Q9Y5N1 whole entry): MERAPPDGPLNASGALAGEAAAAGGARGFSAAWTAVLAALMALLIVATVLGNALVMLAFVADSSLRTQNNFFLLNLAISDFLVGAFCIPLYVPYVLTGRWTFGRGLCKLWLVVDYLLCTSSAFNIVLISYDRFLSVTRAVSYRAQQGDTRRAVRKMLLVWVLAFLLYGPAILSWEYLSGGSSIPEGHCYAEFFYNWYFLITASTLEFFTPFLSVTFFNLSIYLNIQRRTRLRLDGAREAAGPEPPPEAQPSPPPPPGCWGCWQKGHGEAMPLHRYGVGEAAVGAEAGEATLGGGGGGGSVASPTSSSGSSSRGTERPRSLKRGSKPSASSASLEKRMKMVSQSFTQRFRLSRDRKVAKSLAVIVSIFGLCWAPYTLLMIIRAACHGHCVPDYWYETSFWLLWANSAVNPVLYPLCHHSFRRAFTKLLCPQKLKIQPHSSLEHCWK
5-hydroxytryptamine receptor 2B, sequence (P41595 whole entry): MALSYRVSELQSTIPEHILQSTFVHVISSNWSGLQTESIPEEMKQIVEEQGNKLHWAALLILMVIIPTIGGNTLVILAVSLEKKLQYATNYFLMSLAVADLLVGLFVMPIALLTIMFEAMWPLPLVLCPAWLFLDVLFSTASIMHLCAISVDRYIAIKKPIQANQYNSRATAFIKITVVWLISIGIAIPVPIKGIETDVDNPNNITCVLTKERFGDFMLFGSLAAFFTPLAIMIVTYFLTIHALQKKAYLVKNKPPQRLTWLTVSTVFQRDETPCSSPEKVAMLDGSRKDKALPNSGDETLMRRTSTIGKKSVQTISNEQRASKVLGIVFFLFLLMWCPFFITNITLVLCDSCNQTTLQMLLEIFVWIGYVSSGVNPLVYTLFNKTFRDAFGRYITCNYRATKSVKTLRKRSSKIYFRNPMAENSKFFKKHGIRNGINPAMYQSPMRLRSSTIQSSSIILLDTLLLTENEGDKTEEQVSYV
Histamine H2 receptor, sequence (P25021 whole entry): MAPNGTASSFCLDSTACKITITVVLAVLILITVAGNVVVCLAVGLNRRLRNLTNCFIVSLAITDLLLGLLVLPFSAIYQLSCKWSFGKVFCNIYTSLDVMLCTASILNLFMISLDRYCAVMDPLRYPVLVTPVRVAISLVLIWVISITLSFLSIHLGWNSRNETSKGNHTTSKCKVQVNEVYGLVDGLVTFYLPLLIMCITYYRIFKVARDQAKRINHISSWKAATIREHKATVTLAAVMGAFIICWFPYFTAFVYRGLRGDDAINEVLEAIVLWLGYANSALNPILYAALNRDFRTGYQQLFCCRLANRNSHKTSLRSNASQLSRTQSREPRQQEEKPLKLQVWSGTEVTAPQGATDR
Voltage-gated inwardly rectifying potassium channel KCNH2, sequence (Q12809 whole entry): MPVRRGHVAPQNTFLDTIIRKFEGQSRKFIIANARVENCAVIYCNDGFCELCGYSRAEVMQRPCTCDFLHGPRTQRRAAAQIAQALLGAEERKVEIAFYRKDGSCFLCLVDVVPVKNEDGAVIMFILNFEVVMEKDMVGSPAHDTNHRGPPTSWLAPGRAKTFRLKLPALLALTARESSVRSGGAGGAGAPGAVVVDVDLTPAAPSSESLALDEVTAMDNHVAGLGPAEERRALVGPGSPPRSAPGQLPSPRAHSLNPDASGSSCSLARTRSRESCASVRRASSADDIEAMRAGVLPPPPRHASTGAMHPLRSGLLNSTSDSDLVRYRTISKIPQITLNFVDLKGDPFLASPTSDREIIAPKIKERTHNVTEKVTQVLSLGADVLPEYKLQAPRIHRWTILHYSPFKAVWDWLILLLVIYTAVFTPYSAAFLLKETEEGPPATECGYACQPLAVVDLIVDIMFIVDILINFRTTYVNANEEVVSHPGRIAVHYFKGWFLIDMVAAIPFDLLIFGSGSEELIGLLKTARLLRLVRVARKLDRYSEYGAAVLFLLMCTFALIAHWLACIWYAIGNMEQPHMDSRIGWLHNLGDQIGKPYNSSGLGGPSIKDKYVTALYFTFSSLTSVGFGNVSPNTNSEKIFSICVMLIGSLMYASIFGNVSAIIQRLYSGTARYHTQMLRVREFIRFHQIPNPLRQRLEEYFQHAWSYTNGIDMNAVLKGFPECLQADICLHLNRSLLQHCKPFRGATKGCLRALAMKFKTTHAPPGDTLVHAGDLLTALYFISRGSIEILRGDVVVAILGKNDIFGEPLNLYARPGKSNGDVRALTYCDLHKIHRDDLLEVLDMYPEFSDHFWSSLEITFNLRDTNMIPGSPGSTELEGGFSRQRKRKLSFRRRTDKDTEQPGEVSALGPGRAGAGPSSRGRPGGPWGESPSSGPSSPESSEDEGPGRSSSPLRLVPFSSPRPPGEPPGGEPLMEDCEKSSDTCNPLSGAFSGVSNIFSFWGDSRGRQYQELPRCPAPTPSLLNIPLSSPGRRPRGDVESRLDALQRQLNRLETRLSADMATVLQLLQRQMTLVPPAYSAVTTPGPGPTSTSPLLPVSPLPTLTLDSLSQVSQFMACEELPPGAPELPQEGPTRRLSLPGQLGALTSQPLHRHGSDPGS
D(2) dopamine receptor, sequence (P14416 whole entry): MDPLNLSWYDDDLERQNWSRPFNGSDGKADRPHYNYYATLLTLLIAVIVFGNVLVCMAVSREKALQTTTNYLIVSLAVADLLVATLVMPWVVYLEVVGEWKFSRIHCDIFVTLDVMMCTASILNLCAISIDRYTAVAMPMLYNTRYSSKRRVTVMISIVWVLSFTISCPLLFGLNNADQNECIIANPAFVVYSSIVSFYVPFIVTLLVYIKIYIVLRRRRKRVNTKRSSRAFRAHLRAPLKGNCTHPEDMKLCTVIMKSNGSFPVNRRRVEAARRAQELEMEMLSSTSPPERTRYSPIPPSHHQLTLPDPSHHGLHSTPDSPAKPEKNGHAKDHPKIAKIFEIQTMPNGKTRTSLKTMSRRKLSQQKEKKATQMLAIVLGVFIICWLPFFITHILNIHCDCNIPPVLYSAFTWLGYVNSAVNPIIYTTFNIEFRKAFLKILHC
Sodium-dependent serotonin transporter, sequence (P31645 whole entry): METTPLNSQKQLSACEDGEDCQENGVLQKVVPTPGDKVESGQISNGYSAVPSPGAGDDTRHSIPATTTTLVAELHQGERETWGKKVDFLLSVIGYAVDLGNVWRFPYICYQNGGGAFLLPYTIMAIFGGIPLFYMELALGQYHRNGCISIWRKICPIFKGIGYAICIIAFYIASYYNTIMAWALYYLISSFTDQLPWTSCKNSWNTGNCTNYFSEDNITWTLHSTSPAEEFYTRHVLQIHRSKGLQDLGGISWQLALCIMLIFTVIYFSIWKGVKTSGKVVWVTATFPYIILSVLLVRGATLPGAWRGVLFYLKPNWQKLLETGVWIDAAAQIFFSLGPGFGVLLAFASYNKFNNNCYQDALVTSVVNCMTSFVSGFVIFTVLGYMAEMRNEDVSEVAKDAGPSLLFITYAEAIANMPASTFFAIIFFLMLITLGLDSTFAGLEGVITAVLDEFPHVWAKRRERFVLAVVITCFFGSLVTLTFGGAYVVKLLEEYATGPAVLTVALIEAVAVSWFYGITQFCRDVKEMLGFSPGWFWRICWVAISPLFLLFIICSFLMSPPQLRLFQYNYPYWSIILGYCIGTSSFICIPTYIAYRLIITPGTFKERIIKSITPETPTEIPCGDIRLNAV

Regarding `C[C@H]1CCCN1C(=O)c1ccc(-c2ccc3c(c2)CCN(CCN2CCCC2)C3=O)cc1`, the Ki in [1] was above 10 µM; on Histamine H3 receptor [3], 0.0017 µM; in assay [4], above 10 µM; in assay [5], 9.04 µM; in [6], above 10 µM; in [7] it was above 3 µM. Further, the Ki in assay [8] was 0.39 µM; on D(2) dopamine receptor, above 10 µM; on Histamine H1 receptor it was 7.01 µM; at Histamine H2 receptor, above 10 µM. Further, in assay [2], 12 µM corresponded to half-maximal inhibition (IC50).
In the case of `CN(C)C(=O)c1ccc(-c2ccc3c(c2)CCN(CCN2CCCC2)C3=O)cc1`, the inhibition entry in the assay with Rattus norvegicus was “Active”. Further, the inhibition at Histamine H3 receptor [9] is 65%. The Activity result at Histamine H3 receptor [10] was “Dose-dependent effect”.
For the compound `CCNC(=O)c1ccc(-c2ccc3c(c2)CCN(CCN2CCC[C@H]2C)C3=O)cc1`, the Ki in assay [1] was above 10 µM; at Histamine H3 receptor [3], 0.001 µM; in assay [4], above 10 µM; in assay [5] it was 10.1 µM; in [6] it was above 10 µM; in assay [7] it was above 3 µM. Further, the Ki in assay [8] was 0.3 µM; on D(2) dopamine receptor, above 10 µM; at Histamine H1 receptor, 7.23 µM; on Histamine H2 receptor it was above 10 µM. Moreover, the IC50 in assay [2] was found to be 7.4 µM.

A word on the Ki: it is a dissociation constant, usually derived from enzyme kinetics or from competition with a known ligand. The low end stands for a stronger hold on the target, the high end for a looser hold on the target. Usually IC50 stands for the concentration at which inhibition is half-maximal. The inhibition is the drop in the measured response relative to a control, in per cent.
